Screening data from PubChem.
Autophagy HCS: autophagy modulators in MEF cells, primary screen, imaging, high-content, MEF GFP-LC3 | MEF GFP-LC3 puncta imaging; test concentration mostly 10 µM | calls only at 10 µM (by protocol) | 190,000 tested, 0.98% active | AID 463193, 2010;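 active means percentage of spot-positive cells more than 3 SD above its plate mean, without a fluorescence outlier flag or 80% toxicity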
Ins promoter up: insulin promoter activators in MIN6 cells, imaging, high-content screening, mouse beta cells; MIN6 insulin promoter-GFP reporter; stronger effect = higher value; z-score at 5 µM; 190,000 tested, 0.3% active; AID 1625, 2009;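 active means z-score above 3 at 5 µM with at least 500 cells counted in the well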
Insulin prom inh: inhibitors of insulin promoter-driven GFP, primary screen, imaging, TRM-6 cells (human fetal islet line), eGFP reporter, cell count. reporter expression induced with tamoxifen. inhibition, % at 2 µM. 130,000 tested, 0.9% active. AID 1273, 2008;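 active means inhibition above the mean plus 3 SD, with well images judged a real hit on visual review, cut at about 60% in these data, passing the limit was not always enough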
Dynein cargo inh: inhibitors of GR-EGFP nuclear translocation, primary screen, dynein cargo transport inhibitor project, imaging, high-content, 3617.4 mouse cells; test concentration mostly 20 µM; stimulated with dexamethasone, 1 µM; stronger effect = lower value; z-score, hits read low; 220,000 tested, 0.47% active; AID 1381, 2008;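 active means plate z-score of nuclear minus cytoplasmic receptor signal below a set negative limit, without overly bright fluorescence or cell loss, cut at about -3.5 in these data, passing the limit was not always enough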;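 further: z-score of nuclear minus cytoplasmic ring GR-EGFP intensity difference per well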
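Schedule: 48 h induction, then 1 h compound, then 30 min agonist, 37 °C. Buffer or medium: tetracycline-free induction medium containing charcoal-stripped FBS. Reagent: 1.0 µM final dexamethasone stimulus. Evaluation: nuclear versus cytoplasmic GR-EGFP signal, averaged per well. Signal: high-content fluorescence imaging after fixation.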
A number is an active result. Shown are actives, neighbours in structure and some others; about 2% of the full set was active somewhere.

`COc1ccc(C(C(=O)NC2CCCCC2)N(C(=O)CCl)c2ccc(OC)cc2)cc1` (stereo not drawn) gave Autophagy HCS inactive, Insulin prom inh inactive and Dynein cargo inh inactive.
COc1ccc(C(=O)/C(=C\c2ccco2)N2C=CC=CC2=C(C#N)C#N)cc1 was read as Autophagy HCS inactive, Ins promoter up inactive, Insulin prom inh inactive and Dynein cargo inh inactive.
CCOC(=O)C1CSC(CC(=O)Nc2ccc(OC(F)(F)F)cc2)C(=O)N1 (stereo not drawn) was read as Ins promoter up inactive and Dynein cargo inh inactive.
`COc1ccccc1OCC(=O)NNc1c2ccccc2nc2ccccc12` gave Ins promoter up inactive and Dynein cargo inh inactive.
For O=C(COC(=O)c1cc(S(=O)(=O)N2CCCC2)ccc1O)Nc1ccc(S(=O)(=O)N2CCOCC2)cc1 the results were Ins promoter up inactive and Dynein cargo inh inactive.
Screening COc1ccc(C2C(C(=O)Nc3ccccc3OC)=C(C)Nc3ncnn32)cc1 (stereo not drawn) returned Autophagy HCS active, Ins promoter up inactive and Dynein cargo inh inactive.
For O=C(CSc1n[nH]c(-c2ccco2)n1)Nc1sc2c(c1C(=O)Nc1ccccc1)CCCC2 the results were Autophagy HCS inactive, Ins promoter up inactive, Insulin prom inh inactive and Dynein cargo inh inactive.
`CCOc1ccc(Cn2c3ccc(OC)cc3c3nc4ccccc4nc32)cc1` gave Autophagy HCS active, Ins promoter up inactive, Insulin prom inh inactive and Dynein cargo inh inactive.
`COc1cccc(C(=O)N2CCOCC2)c1` gave Autophagy HCS inactive, Ins promoter up inactive, Insulin prom inh 65.0 and Dynein cargo inh inactive.
For S=C(NC1CCCC1)NN1CCOCC1 the results were Autophagy HCS inactive, Ins promoter up inactive, Insulin prom inh inactive and Dynein cargo inh inactive.
For CCOC(=O)c1sc2nc(C)[nH]c(=S)c2c1C the results were Autophagy HCS inactive, Ins promoter up inactive, Insulin prom inh 79 and Dynein cargo inh inactive.
COC(=O)c1cc(NC(=O)c2ccc(Cn3cc(Cl)cn3)o2)cc(C(=O)OC)c1 was read as Autophagy HCS inactive, Ins promoter up inactive, Insulin prom inh 93 and Dynein cargo inh inactive.
Screening CC(C)Sc1nc2ccccc2n1CC(=O)NCc1ccc2c(c1)OCO2 returned Autophagy HCS inactive, Ins promoter up inactive, Insulin prom inh 91.4 and Dynein cargo inh inactive.
Cc1ccc(NC(=O)/C(C#N)=C/c2ccc(C)s2)c(C)c1 was read as Autophagy HCS active, Ins promoter up inactive, Insulin prom inh inactive and Dynein cargo inh inactive.
For COCc1cc(Sc2ccc(Cl)cc2)nc(C)n1 the results were Autophagy HCS inactive, Ins promoter up inactive and Dynein cargo inh inactive.
`O=C(NCC1CCCO1)C(c1ccccn1)N(Cc1ccccc1Cl)C(=O)CN1C(=O)c2ccccc2S1(=O)=O` (stereo not drawn) gave Autophagy HCS active and Dynein cargo inh inactive.
`Cc1oc2c(c(=O)c1C)C(=O)CC(c1ccccc1)C2` (stereo not drawn) gave Autophagy HCS inactive, Ins promoter up inactive, Insulin prom inh inactive and Dynein cargo inh inactive.
For O=C(COC(=O)c1ccc[nH]c1=O)NC1CCCCC1 the results were Ins promoter up inactive and Dynein cargo inh inactive.
NS(=O)(=O)c1cc(C(=O)N=Nc2c(O)[nH]c3ccccc23)ccc1Cl was read as Ins promoter up inactive and Dynein cargo inh inactive.
`O=C(Nc1cccc(Cl)c1)N1CCN2C(=O)c3ccccc3C12c1ccccc1` (stereo not drawn) gave Autophagy HCS inactive, Ins promoter up inactive, Insulin prom inh inactive and Dynein cargo inh inactive.
`O=C(CSc1nnc(SCc2ccc(Cl)cc2)s1)N/N=C/c1ccccc1C(=O)O` gave Ins promoter up inactive and Dynein cargo inh inactive.
`CCN(CC)S(=O)(=O)c1ccc(Cl)c(NC(=O)COc2ccc(OC)cc2)c1` gave Autophagy HCS inactive, Ins promoter up inactive and Dynein cargo inh inactive.
Screening O=C1Nc2cc3c(cc2Sc2ccccc21)OCCO3 returned Autophagy HCS inactive, Ins promoter up inactive, Insulin prom inh 90.0 and Dynein cargo inh inactive.
`CC(=O)NNS(=O)(=O)c1ccc(-c2cc(C(F)(F)F)n(C)n2)s1` gave Ins promoter up inactive and Dynein cargo inh inactive.
`CCOc1ccc(NC(=O)/C=C/c2ccc(OC)cc2)c([N+](=O)[O-])c1` gave Autophagy HCS active, Ins promoter up inactive, Insulin prom inh inactive and Dynein cargo inh inactive.
Screening CCOCCCNC(=O)c1cc2sc(Cl)cc2n1CC returned Autophagy HCS active, Ins promoter up inactive and Dynein cargo inh inactive.
`Cc1nc(SCC(=O)Nc2nc3ccccc3s2)c(C#N)c(C)c1C` gave Autophagy HCS inactive, Ins promoter up inactive, Insulin prom inh inactive and Dynein cargo inh inactive.
`CCn1nc(-c2ccccc2)c2nc3ccccc3nc21` gave Autophagy HCS active, Ins promoter up inactive and Dynein cargo inh inactive.
For CCOC(=O)c1cnn(-c2ccc(Cl)cc2)c1C1CCN(C(=O)OC(C)(C)C)CC1 the results were Autophagy HCS inactive, Ins promoter up inactive, Insulin prom inh inactive and Dynein cargo inh inactive.
`O=C(N/N=C/c1cn(-c2ccccc2)nc1-c1ccc([N+](=O)[O-])cc1)c1ccncc1` gave Ins promoter up inactive and Dynein cargo inh inactive.
For COc1cc(S(=O)(=O)Nc2ccc(C)cc2)ccc1N=Cc1c(C)[nH]n(-c2ccccc2)c1=O the results were Autophagy HCS inactive, Ins promoter up inactive, Insulin prom inh 72.0 and Dynein cargo inh inactive.
Screening COc1cccc(/C=C/C(=O)OCC(=O)Nc2ccc(Cl)c(S(=O)(=O)N(C)C)c2)c1OC returned Autophagy HCS inactive, Ins promoter up inactive and Dynein cargo inh inactive.
Screening COc1ccccc1NC(=O)c1coc(=O)c(Br)c1 returned Ins promoter up inactive and Dynein cargo inh inactive.
Screening O=C(Nc1ccc([N+](=O)[O-])cn1)C1CC2CCC1C2 (stereo not drawn) returned Autophagy HCS inactive, Ins promoter up inactive, Insulin prom inh 69 and Dynein cargo inh inactive.
Cc1[nH]nc2ncc(C(=O)c3ccccc3O)cc12 was read as Autophagy HCS inactive, Ins promoter up inactive, Insulin prom inh 80.0 and Dynein cargo inh inactive.
Screening COC(=O)Cc1c(C)nc2nc(NCc3ccccc3OC)[nH]n2c1=O returned Autophagy HCS inactive, Ins promoter up 4.3, Insulin prom inh inactive and Dynein cargo inh inactive.
For CCOc1ccc(OCCCCn2ccnc2)cc1 the results were Autophagy HCS inactive, Ins promoter up 3.5, Insulin prom inh inactive and Dynein cargo inh inactive.
Cc1[nH][nH]c(=O)c1C(c1cc2c(cc1Br)OCO2)c1c(C)[nH][nH]c1=O was read as Autophagy HCS inactive, Ins promoter up inactive, Insulin prom inh 67 and Dynein cargo inh inactive.
`CCOC(=O)/C(=C/Nc1ccc(F)c(F)c1)[N+](=O)[O-]` gave Ins promoter up inactive and Dynein cargo inh inactive.
